Screening results: PubChem, Broad Institute
LGR2 inh = inhibitors of bursicon-induced Drosophila LGR2 receptor cAMP signaling; HEK293 LGR2, CRE-luciferase, bursicon-stimulated, 4 h; inhibition, % at 9.99 µM; 380,000 tested, 0.35% active; AID 720647;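 active = drop in luminescence signal, shown as inhibition above about 50% in the replicate tests, limit read from the data, passing the limit was not always enough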;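 also: agonist challenge used bursicon conditioned medium at about half maximal strength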
rRNA inh HTS = selective bacterial rRNA inhibition in E. coli | E. coli WT GFP vs humanized-ribosome RFP mutants, fluorescence, 24 h; active compounds read low; DMSO median 0, no signal -100 | GFP signal change (wild-type ribosome), % (test concentration not listed) | 350,000 tested, 1.6% active;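 active = significant combined selectivity score with lowered wild-type GFP, culture density cut under 30%, mutant RFP and density less affected; inactive = any of these conditions unmet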
EWS-Fli inh = EWS/Fli transcriptional activity inhibition | inhibition, % at 12.6 µM | A673 NR0B1-luciferase reporter, viability-normalised | 350,000 tested, 0.67% active | AID 651661;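 active = mean inhibition of at least 50% after viability correction, with every replicate also passing that limit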;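 also: firefly luciferase signal divided by Alamar Blue viability fluorescence both relative to DMSO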
E-sel inducer = E-selectin induction on HUVECs; P16581; HUVEC E-selectin immunofluorescence imaging; normalized: neutral wells 0, TNF-alpha wells 100; activation, % at 7.58 µM; 260,000 tested, 0.37% active;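 active = mean E-selectin-positive cell signal at least 10% of the positive control, reached in at least 60% of replicates, without over 20% cell loss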
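Assay system: HUVEC primary endothelial cells. Input: 3,000 HUVEC seeded per well. Doses: one compound dose added by pin transfer. Read-out basis: % PE-positive cells. Benchmarks: TNF-alpha high, DMSO low. Detection: immunofluorescence imaging. Buffer or medium: EGM-2, gelatin.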
Starred values were filed as active, the others as inactive. Rows were chosen to be rich in hits. Some 2.4% of all compounds tested hit in one or more screens of this group.

O=C(NCc1ccc(Cl)cc1)c1ccc2ccccc2n1 was read as LGR2 inh 11, rRNA inh HTS 1 and EWS-Fli inh -26.
Screening COc1cc(C2c3cc4c(cc3OC(N3CCCCC3)C2C)OCO4)cc(OC)c1O (stereo unspecified) returned LGR2 inh -7, rRNA inh HTS 0, EWS-Fli inh 9 and E-sel inducer -1.
`CCOC(=O)N1CCN(c2c(NCc3ccc(Cl)cc3)c(=O)c2=O)CC1` gave LGR2 inh -4, rRNA inh HTS -3, EWS-Fli inh 52* and E-sel inducer 1.
Screening O=C(Cc1ccccc1)OC(COCc1ccccc1)C(=O)NCc1ccccc1 (stereo unspecified) returned EWS-Fli inh -11.
For CCOc1ccc(Nc2nc(N)c3ccccc3n2)cc1 the results were LGR2 inh 96*, rRNA inh HTS 17, EWS-Fli inh 69* and E-sel inducer 0.
`N#CCCCC#Cc1ccc2c(c1)COc1c3ccccc3nn1-2` gave LGR2 inh 98*, rRNA inh HTS -29, EWS-Fli inh 67* and E-sel inducer 0.
O=C(/C=C/Nc1ccc(F)c(F)c1)c1cccs1 was read as LGR2 inh -28, rRNA inh HTS 5 and EWS-Fli inh -71.
COc1cccc(-c2csc3ncnc(Sc4nnnn4C)c23)c1 was read as LGR2 inh 46, rRNA inh HTS -1, EWS-Fli inh 19 and E-sel inducer 0.
For Cc1c(NC(=O)c2ccc(-c3ccccc3)cc2)cccc1C(=O)O the results were LGR2 inh 56*, rRNA inh HTS 0, EWS-Fli inh 31 and E-sel inducer 1.
For C[C@@H]1CCCCO[C@H](CN(C)S(C)(=O)=O)[C@@H](C)CN([C@@H](C)CO)C(=O)c2cc(NS(C)(=O)=O)ccc2O1 the results were LGR2 inh -4, rRNA inh HTS -5, EWS-Fli inh -5 and E-sel inducer 0.
For COc1ccc(-c2noc(CSc3nnc(Cc4ccccc4)n3-c3cccc(C)c3)n2)cc1OC the results were LGR2 inh 10, rRNA inh HTS -26* and EWS-Fli inh 20.
For Cc1ccc(-c2csc(NC(=O)c3cccc(C)c3)c2C(=O)O)cc1 the results were LGR2 inh -79, rRNA inh HTS -38*, EWS-Fli inh -60 and E-sel inducer 0.
For COc1ccc(CN(C)C[C@@H]2Oc3ccc(NS(=O)(=O)c4cn(C)cn4)cc3CC(=O)N([C@H](C)CO)C[C@H]2C)cc1 the results were LGR2 inh -8, rRNA inh HTS 8, EWS-Fli inh -1 and E-sel inducer 0.
CCC(=O)Nc1ccc2c(c1)C(=O)N(C)C[C@@H](OC)[C@H](C)CN(C(=O)c1cccnc1)[C@@H](C)CO2 was read as LGR2 inh -10, rRNA inh HTS 2, EWS-Fli inh -11 and E-sel inducer 0.
`CCNC(=O)C[C@H]1CC[C@H]2[C@@H](COC[C@@H](O)CN2S(=O)(=O)c2ccc(Oc3ccccc3)cc2)O1` gave LGR2 inh -4, rRNA inh HTS -6, EWS-Fli inh -7 and E-sel inducer 0.
Screening COc1cccc(-c2cc(C(=O)Nc3cccc(O)c3)no2)c1 returned LGR2 inh 79*.
`C[C@@H]1CCCCO[C@H](CN(C)C(=O)NC2CCCCC2)[C@@H](C)CN([C@H](C)CO)C(=O)c2cc(NC(=O)NC3CCCCC3)ccc2O1` gave LGR2 inh 2, rRNA inh HTS 0, EWS-Fli inh -7 and E-sel inducer 0.
`COc1ccc(S(=O)(=O)NC[C@H]2CC[C@H]3[C@H](CN3Cc3cc(F)ccc3F)O2)cc1` gave EWS-Fli inh -10.
Screening CC[C@@H](C)[C@H](CNC)NC[C@@H](Cc1cccc2ccccc12)NCCc1cccc(C(F)(F)F)c1 returned LGR2 inh 14, rRNA inh HTS -59, EWS-Fli inh 45 and E-sel inducer -1.
`CCCCC(=NCCc1c(C)[nH]c2ccccc12)C1=C(O)CC(c2ccccc2)CC1=O` (stereo unspecified) gave LGR2 inh 12, rRNA inh HTS -3 and EWS-Fli inh 51*.
CCOc1ccc(S(=O)(=O)Nc2ccc(S(=O)(=O)N3CCCC3)cc2)cc1 was read as LGR2 inh -5 and rRNA inh HTS -27*.
